# The source made the active and inactive calls.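 The calls were made as follows, unless noted: active = inhibition above 20% together with a positive visual image hit; inconclusive = visual image hit but inhibition not above 20%; inactive = no visual image hit.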
# Key:
# [1] = inhibitors of TNFa-induced NFkB p65 translocation, primary screen, imaging, HUVEC, MLSMR starter and 10KST1 sets (AID 438); conditions: HUVEC TNFa-induced p65 nuclear translocation; cell count: measured here: nuclei count (cytotoxicity indicator), at 2.08 µM; inhibition: at 2 µM, stronger effect = higher value, 0% TNFa-plus-vehicle, 100% no-TNFa wells;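 also: compound added about 3h40 before a 20 min TNFalpha stimulation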;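 as to inhibition: signal is the nuclear over cytoplasmic p65 intensity ratio per well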
# [2] = inhibitors of E-selectin induction by TNFa, primary screen, imaging, HUVEC, immunofluorescence, MLSMR starter and 10KST1 sets (AID 487;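 active = visually confirmed hit in the image check and inhibition above 20%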;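 as to inhibition: signal is fraction of cell area covered by stained E-selectin grains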;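 as to nuclei count: 100% = median nuclei count of all wells on the same plate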); conditions: HUVEC TNFalpha-induced E-selectin immunofluorescence imaging, at 2 µM; inhibition: stronger effect = higher value; nuclei count: measured here: cell number, toxicity
# [3] = DUSP6 inhibitors restoring Erk phosphorylation by chemical complementation, primary imaging in DUSP6-transfected HeLa (AID 609;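 active = compounds giving at least 50% inhibition in the cell-based MKP-3 phosphatase rescue imaging test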;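 as to inhibition: phospho-Erk level distribution per well compared with pooled transfected vehicle control wells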); conditions: HeLa MKP-3 transfected, phospho-Erk imaging KS statistic, at 10 µM, cells stimulated with TPA for 15 min
# [4] = molecular target: Dual specificity protein phosphatase 6 (Homo sapiens) (UniProt Q16828); experiment: as above; conditions: HeLa MKP-3 transfected, phospho-Erk imaging KS statistic; at 10 µM; stronger effect = higher value; cells stimulated with TPA for 15 min
# Sequence of Dual specificity protein phosphatase 6 (Homo sapiens) (Q16828 whole entry, looked up): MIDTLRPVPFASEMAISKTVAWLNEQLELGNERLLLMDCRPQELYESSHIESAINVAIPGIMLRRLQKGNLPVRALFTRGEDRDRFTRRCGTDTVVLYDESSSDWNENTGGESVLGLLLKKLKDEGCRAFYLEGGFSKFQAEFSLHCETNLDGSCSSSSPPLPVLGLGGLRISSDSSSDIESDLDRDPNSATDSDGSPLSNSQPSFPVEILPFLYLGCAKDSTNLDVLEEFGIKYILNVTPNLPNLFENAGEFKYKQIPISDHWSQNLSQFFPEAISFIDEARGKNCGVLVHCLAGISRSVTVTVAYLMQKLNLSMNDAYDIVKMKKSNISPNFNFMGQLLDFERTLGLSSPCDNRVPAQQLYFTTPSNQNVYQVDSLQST
# [5] = molecular target: Voltage-gated potassium channel subunit beta-2 (Rattus norvegicus) (UniProt P62483); experiment: KvBeta enzyme negative modulators, primary screen, biochemical, NADPH fluorescence (AID 622;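 active = fluorescence slope higher than the sample average by over 3 SD, cut at about -0.22 in these data, passing the limit was not always enough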;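 also: slope of raw intensity against log time taken from 70 to 1610 s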); conditions: recombinant KvBeta, 4-cyanobenzaldehyde reduction, at 10 µM, stronger effect = higher value
# Sequence of Voltage-gated potassium channel subunit beta-2 (Rattus norvegicus) (P62483 whole entry, looked up): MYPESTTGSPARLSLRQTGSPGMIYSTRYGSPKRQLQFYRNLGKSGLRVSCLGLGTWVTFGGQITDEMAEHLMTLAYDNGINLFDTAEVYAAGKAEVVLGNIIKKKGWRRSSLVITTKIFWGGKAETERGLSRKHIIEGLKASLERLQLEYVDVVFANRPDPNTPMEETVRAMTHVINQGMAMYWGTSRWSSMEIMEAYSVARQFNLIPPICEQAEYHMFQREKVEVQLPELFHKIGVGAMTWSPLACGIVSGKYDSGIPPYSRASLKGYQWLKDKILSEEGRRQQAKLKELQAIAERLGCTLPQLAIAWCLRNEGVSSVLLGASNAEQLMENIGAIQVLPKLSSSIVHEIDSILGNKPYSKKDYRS
# [6] = molecular target: Voltage-gated potassium channel subunit beta-2 (Rattus norvegicus) (UniProt P62483); experiment: KvBeta positive modulators, primary screen, biochemical, NADPH fluorescence (AID 623;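 active = NADPH fluorescence slope more negative than the mean of all samples by about 3 SD, 99.7% confidence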;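 also: fluorescence intensity change per second fitted from 20 to 320 s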); conditions: Recombinant KvBeta, NADPH fluorescence decrease slope, 10 min; at 10 µM; stronger effect = lower value
# [7] = molecular target: Muscarinic acetylcholine receptor M4 (Homo sapiens) (UniProt P08173); experiment: compounds altering M4/GIRK thallium flux, either direction, primary screen, M4 allosteric agonist project, cell-based, HEK293 M4/GIRK, BTC-AM (AID 625;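 active = fluorescence slope after compound addition differing from the mean of all tested samples at 99.7% confidence, mostly higher but some lower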;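 also: thallium influx through GIRK channels coupled to M4 in HEK293 cells with BTC-AM dye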); conditions: at 10 µM, actives lie on both sides
# Sequence of Muscarinic acetylcholine receptor M4 (Homo sapiens) (P08173 whole entry, looked up): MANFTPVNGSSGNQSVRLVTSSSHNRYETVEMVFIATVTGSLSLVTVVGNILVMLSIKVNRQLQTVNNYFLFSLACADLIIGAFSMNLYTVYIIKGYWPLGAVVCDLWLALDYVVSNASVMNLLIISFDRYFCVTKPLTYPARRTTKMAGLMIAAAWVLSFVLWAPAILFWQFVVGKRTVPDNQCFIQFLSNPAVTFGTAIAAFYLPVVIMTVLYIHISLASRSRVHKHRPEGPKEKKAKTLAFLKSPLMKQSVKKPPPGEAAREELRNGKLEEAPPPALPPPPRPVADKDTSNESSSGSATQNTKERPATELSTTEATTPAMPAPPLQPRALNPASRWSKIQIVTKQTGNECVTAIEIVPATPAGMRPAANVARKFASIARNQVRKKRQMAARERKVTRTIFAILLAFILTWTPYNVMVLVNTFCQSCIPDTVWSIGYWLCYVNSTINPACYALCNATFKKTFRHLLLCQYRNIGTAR
# In short: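 Material – HEK293 cells with M4 receptor and GIRK channels · Buffer or medium – pH 7.3 thallium assay buffer · Doses – one dose, 10 µM final · Timing – cells overnight at 37 °C, BTC-AM loading 1 h, reads 2 min total · Measured by – kinetic fluorescence with BTC-AM dye · Controls – carbachol and DMSO controls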
# [8] = inhibitors of larval lipid processing in zebrafish, primary screen, whole organism, PED6 fluorescence, gall bladder and intestine (AID 686;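 active = a full or partial loss of lipid-probe fluorescence in the fish gall bladder, intestine or both, judged by eye; inactive = no fluorescence loss, or compound toxic to the fish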;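 also: larvae 5 to 7 days old with five fish per well; signal comes from phospholipase A2 cleavage of quenched PED6 carried via bile; overnight exposure to compound and PED6 before scoring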); conditions: Zebrafish larvae PED6 lipid processing, fluorescence scoring; screened at 20 µM (by protocol)
# In short: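 system = live zebrafish larvae aged 5-7 days, whole organism | probe or stimulus = ingested quenched lipid PED6 at 100 nM | doses = 20 µM single dose | timing = overnight exposure | detection = fluorescence microscopy with visual scoring of gall bladder and intestine | read-out = visual per-well fluorescence inhibition score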
# [9] = inhibitors of Chlamydomonas gravitaxis, primary screen, whole organism, Chlamydomonas reinhardtii, WT vs cilia-less mutant, absorbance, 96-well (AID 463189;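 active = inhibition at or above 50% relative to wild type and mutant plate controls; inactive = inhibition below 50%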;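 also: 0% = wild type cc124 cells in DMSO and 100% = ciliumless bld1 mutant cells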); conditions: OD600 absorbance, 2 days, at 10 µM, stronger effect = higher value
# [10] = measured here: cell density z-score
# [11] = measured here: nuclear c-Myc green intensity z-score
# [12] = measured here: nuclear pErk red intensity z-score, stronger effect = higher value
Structure (SMILES),cell count [1],inhibition [1],inhibition [2],nuclei count [2] [%],"z-score [3, 10]","z-score [3, 11]","z-score [3, 12]",inhibition [4],fluorescence slope [5],NADPH fluorescence slope [6],fluorescence slope [7],outcome [8],inhibition [9]
COc1ccc2[nH]cc(C(=O)CN(C)CCc3ccc(OC)c(OC)c3)c2c1,516,-15.4% (inactive),-59.5% (inactive),137,0.922,-0.876,1.1,-14.6% (inactive),-0.476 (inactive),-7.3e-05 (inactive),0.00394 (inactive),inactive,-1.18% (inactive)
COC(=O)COc1ccc(Oc2nc(SC)nc(N(C)C)n2)nn1,345,-16.3% (inactive),-54.5% (inactive),109,-0.468,-0.441,-0.861,-3.95% (inactive),-0.461 (inactive),-8.1e-05 (inactive),0.00594 (inactive),inactive,-8.33% (inactive)
COc1ccc(C2=CC(c3ccc(C)cc3)n3nnnc3N2)cc1 (stereo unspecified),524,-9.2% (inactive),29.9% (inactive),186,-0.166,-0.102,0.752,-9.91% (inactive),-0.294 (inactive),-4.1e-05 (inactive),0.00566 (inactive),inactive,-5.34% (inactive)
Fc1ccc2[nH]c3c(N4CCSCC4)ncnc3c2c1,664,-4.3% (inactive),0.7% (inactive),153,-0.905,0.444,1.27,-3.95% (inactive),-0.418 (inactive),-2.2e-05 (inactive),0.00396 (inactive),inactive; toxic,5.41% (inactive)
O=C(O)C1CC(=O)N(Cc2cccs2)C1 (stereo unspecified),557,-4.7% (inactive),-73.2% (inactive),165,0.677,0.857,-1.54,17.8% (inactive),-0.404 (inactive),-3e-05 (inactive),0.00636 (inactive),inactive,-9.05% (inactive)
C=CC[N+](C)(C)CCCNC(=O)/C=N/O,665,-3.3% (inactive),-22.3% (inactive),164,0.15,-0.161,-1.51,-9.53% (inactive),-0.482 (inactive),-4.6e-05 (inactive),0.00537 (inactive),inactive,-5.25% (inactive)
Cc1ccc(S(=O)(=O)NC(=O)Nc2ncc3c(n2)CC(c2ccco2)CC3=O)cc1 (stereo unspecified),662,-3.8% (inactive),45.8% (inactive),89.6,1.23,-1.12,-0.985,22.1% (inactive),-0.51 (inactive),-2.8e-05 (inactive),0.00507 (inactive),inactive,-13.7% (inactive)
Cn1c(CSc2ncn[nH]2)nc2ccccc21,537,-6.4% (inactive),-75.5% (inactive),122,-3.21,1.73,1.28,20.2% (inactive),-0.49 (inactive),-0.000116 (inactive),0.00416 (inactive),inactive,-14.5% (inactive)
CC12CN3CC(C)(CN(C1)C3c1ccc(Br)cc1O)C2 (stereo unspecified),576,-3% (inactive),-162% (inactive),138,0.885,-1.75,-1.65,5.42% (inactive),-0.472 (inactive),-8.8e-05 (inactive),0.00399 (inactive),inactive,4.37% (inactive)
Cn1c(=O)c2c(nc(NCCCO)n2Cc2cccc(C(F)(F)F)c2)n(C)c1=O,652,-11.8% (inactive),-70% (inactive),95.4,-1.68,-0.0388,0.32,-5.95% (inactive),-0.492 (inactive),-6.8e-05 (inactive),0.00722 (inactive),inactive,-3.98% (inactive)
CC(C)Sc1nnc2n(CCc3ccccc3)c(=O)c3c4c(sc3n12)COC(C)(C)C4,532,-8% (inactive),-61.3% (inactive),139,0.633,-0.0361,-0.58,7.93% (inactive),-0.435 (inactive),-2.4e-05 (inactive),0.00702 (inactive),inactive,19% (inactive)
CC1(C)CC(=O)C(C=Nc2ccc(Cl)cn2)=C(O)C1,493,-2.2% (inactive),-68.2% (inactive),114,0.174,-1.57,0.727,15.9% (inactive),-0.464 (inactive),-2.5e-06 (inactive),0.0108 (inactive),inactive,35.7% (inactive)
CC(NC(=O)CSc1nc2c(cc1C#N)CN(C)CC2)c1ccccc1 (stereo unspecified),739,5.9% (inactive),-3.5% (inactive),170,0.748,-0.601,-0.682,6.04% (inactive),-0.429 (inactive),-3.9e-05 (inactive),0.00365 (inactive),inactive,11.3% (inactive)
CSc1nc2[nH]c3c(c2c2nncn12)CC(C)(C)OC3,554,-4.9% (inactive),-169% (inactive),129,0.946,0.54,-1.06,5.42% (inactive),-0.511 (inactive),-8.3e-05 (inactive),0.00422 (inactive),inactive,-2.07% (inactive)
Cc1ccc2cc(CNC(C)(C)C)c(=O)[nH]c2c1,632,-4.2% (inactive),-5% (inactive),141,-0.205,-0.75,-0.413,7.7% (inactive),-0.493 (inactive),-3.2e-05 (inactive),0.00705 (inactive),inactive,2.56% (inactive)
COc1cccc(N2CCN(C(=O)c3ccc(=O)oc3)CC2C)c1 (stereo unspecified),548,-13.7% (inactive),-2.6% (inactive),114,0.444,-0.0742,1.46,-2.91% (inactive),-0.418 (inactive),6.4e-07 (inactive),0.00472 (inactive),inactive,13.7% (inactive)
C=C(C)CC1N(c2cccc(OC)c2)C(=O)[C@@H]2C(C(=O)O)[C@H]3C=C[C@@]12O3 (stereo partly specified),628,-15.4% (inactive),51.9% (inactive),182,-0.541,1.19,1.46,-7.28% (inactive),-0.49 (inactive),-7.9e-05 (inactive),0.00494 (inactive),inactive,-0.618% (inactive)
CC(C)Cc1nc(N2CCN(C(=O)Cc3ccccc3)CC2)c(C#N)c2c1COC(C)(C)C2,601,-8.9% (inactive),-80.2% (inactive),153,-0.132,-0.0812,-0.136,9.07% (inactive),-0.453 (inactive),-0.000102 (inactive),0.00471 (inactive),inactive,13.3% (inactive)
N#CCCN(C(=O)c1ccco1)c1ccccc1,600,3.1% (inactive),-91% (inactive),128,0.6,-1.06,-0.443,1.42% (inactive),-0.462 (inactive),-0.000111 (inactive),0.00534 (inactive),inactive,-5.86% (inactive)
COC(=O)Sc1nc(N2CCOCC2)c2c(c1C#N)CC(C)(C)OC2,565,-2% (inactive),-116% (inactive),132,0.0433,-0.438,1.3,3.42% (inactive),-0.49 (inactive),-0.000143 (inactive),0.00476 (inactive),inactive,24.4% (inactive)
CCC1SC2=NC(C)=C(C(=O)OCCOC)C(c3ccc(C(=O)OC)cc3)N2C1=O (stereo unspecified),441,-11.9% (inactive),-71.6% (inactive),154,0.414,-0.811,-0.806,-2.29% (inactive),-0.411 (inactive),-4.9e-05 (inactive),0.0052 (inactive),inactive,6.13% (inactive)
Cc1ccc(CNc2oc(COc3ccccc3Cl)nc2C#N)cc1,402,-2.8% (inactive),-40.3% (inactive),82.6,-0.405,-0.319,-0.994,4.37% (inactive),-0.387 (inactive),2.1e-06 (inactive),0.00728 (inactive),inactive,28.6% (inactive)
COC(=O)CSc1nc(N)nc(C)c1Br,688,-10% (inactive),23.8% (inactive),150,0.424,0.473,0.0816,-3.95% (inactive),-0.429 (inactive),-3.4e-05 (inactive),0.00418 (inactive),inactive,-4.73% (inactive)
CCN(CC)c1nc(N2CCOCC2)c(C#N)c2c1CN(C)CC2,580,-9.1% (inactive),-116% (inactive),152,1.03,-1.51,0.0125,7.21% (inactive),-0.43 (inactive),-0.000217 (inactive),0.00408 (inactive),inactive,43.3% (inactive)
CCOC(=O)COn1c(=O)c(-c2ccc(OC)c(OC)c2)[n+]([O-])c2ccccc21,542,-6% (inactive),-40.6% (inactive),142,0.722,-0.529,0.673,-1.98% (inactive),-0.33 (inactive),-7.7e-06 (inactive),0.00588 (inactive),inactive,37.5% (inactive)
CCOC(=O)c1[nH]c2ccc(OC)cc2c1NC(=O)CCN1CCCC(C)C1 (stereo unspecified),521,-0.1% (inactive),9.9% (inactive),100,-0.422,-0.411,-1.15,11.4% (inactive),-0.351 (inactive),-1.8e-05 (inactive),0.00513 (inactive),inactive,28.8% (inactive)
Cc1ccc(C(=O)/C=C/Nc2ccccn2)cc1,361,-5.9% (inactive),-98.9% (inactive),104,0.761,0.782,-1.14,15.4% (inactive),-0.455 (inactive),-3.3e-05 (inactive),0.00424 (inactive),inactive,35.5% (inactive)

# From PubChem BioAssay
